From ChEMBL document CHEMBL2331214, “Structure-Based Design and Synthesis of an HIV-1 Entry Inhibitor Exploiting X-Ray and Thermodynamic Characterization” (ACS Med Chem Lett, 2013) come the findings set out here.

As a reminder, the IC50 is the midpoint of a concentration-inhibition curve. For orientation: Kd means the concentration at which binding is half-saturated. A low value points to a tighter complex.

Where only a bound is given, the exact number is not on record here.

A short description of data set [1]: Inhibition of AMLV gp120 binding to human CD4 expressed in canine CF2Th cells coexpressing CCR5 after 2 to 4 hrs by luciferase reporter gene assay. Format: cell-based, Amphotropic murine leukemia virus.
Data set [2] in a line: Inhibition of HIV1 isolate YU2 gp120 binding to human CD4 expressed in dog CF2Th cells coexpressing CCR5 after 2 to 4 hrs by luciferase reporter gene assay. Format: cell-based, Human immunodeficiency virus type 1 (isolate YU2). In a few lines:
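HIV-1 YU2 infection of Cf2Th cells expressing CD4 and CCR5; the IC50 is for inhibition of viral entry.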
For orientation: A reporter such as luciferase makes a cellular process visible.

The nature of data set [3]: Binding affinity to HIV1 full length gp120 by isothermal titration calorimetric assay. Details: species or system Human immunodeficiency virus 1. In a few lines: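 ITC titration of full-length monomeric gp120 with ligand at 25 °C.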
On the technique in general: In ITC the heat of successive injections is recorded.

The test system of data set [4] is Human immunodeficiency virus 1. Description: Activation of HIV1 isolate YU2 infectivity in CD4 negative dog CF2Th cells expressing CCR5 by luciferase reporter gene assay relative to TS-2-224. It counts as organism-based. Particulars: human immunodeficiency virus 1, cf2th.
The subject of data set [5] is Human immunodeficiency virus 1. The experiment in a line: Activation of HIV1 isolate YU2 infectivity in CD4 negative dog CF2Th cells expressing CCR5 by luciferase reporter gene assay relative to NBD556. It counts as organism-based. The conditions noted are these: human immunodeficiency virus 1, cf2th. Summed up:
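HIV-1 YU2 infection of CD4-negative Cf2Th-CCR5 cells; relative activation of viral infectivity is normalized to the reference CD4-mimetic agonist.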

Data set [6] deals with Human immunodeficiency virus 1. Description: Antiviral activity against 0.01 to 0.1 MOI HIV1 Env-pseudovirus Clade B infected in human TZM-bl cells after 30 mins by luciferase assay. Particulars: Human immunodeficiency virus 1, Clade B, 0.5 h. Format: functional, organism-based. Summed up: (§1)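 Neutralization breadth is tested against a panel of 42 diverse Tier 2 clade B and C Env-pseudoviruses. IC50 values are summarized as geometric mean titers for the sensitive strains.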

Data set [7] relates to Human immunodeficiency virus 1. Description: Antiviral activity against 0.01 to 0.1 MOI HIV1 Env-pseudovirus Clade C infected in human TZM-bl cells after 30 mins by luciferase assay. Format: functional, organism-based. The conditions noted are these: Human immunodeficiency virus 1, Clade C, 0.5 h. In a few lines:
as §1

For `N=C(N)N[C@H]1Cc2ccccc2[C@@H]1NC(=O)C(=O)Nc1ccc(Cl)c(F)c1.O=CO`, the IC50 in data set [1] is over 100 µM; in data set [2] it was 22.9 µM. Besides, the Kd in data set [3] came to 0.25 µM. The “fold change (FC)” value in data set [4] came to 0.1.

As to `N=C(N)N[C@@H]1Cc2ccccc2[C@H]1NC(=O)C(=O)Nc1ccc(Cl)c(F)c1.O=CO`, the IC50 in data set [1] is over 100 µM; in data set [2], 21.3 µM. In data set [3], this molecule yielded a Kd of 0.3 µM. In data set [4], the “fold change (FC)” value is reported as 0.

As for `N=C(N)NCC[C@@H]1Cc2ccccc2[C@H]1NC(=O)C(=O)Nc1ccc(Cl)c(F)c1.O=CO`, the concentration for half-maximal inhibition (IC50) in data set [1] was over 100 µM; in data set [2] it was 68.5 µM. For the same molecule, in data set [3], binding was characterised by a dissociation constant (Kd) of 2 µM. Moreover, the “fold change (FC)” value in data set [5] is 0.

Take `N=C(N)NC[C@@H]1Cc2ccccc2[C@H]1NC(=O)C(=O)Nc1ccc(Cl)c(F)c1.O=CO`: the values for the IC50 in data set [1] and in data set [2] were over 100 µM and 37.9 µM, respectively. The molecule further yielded a Kd in data set [3] of 6.2 µM. For the same molecule, the “fold change (FC)” value in data set [5] was 0.11.

Turning to `N=C(N)NCC[C@H]1Cc2ccccc2[C@@H]1NC(=O)C(=O)Nc1ccc(Cl)c(F)c1.O=CO`, the IC50 was over 100 µM in data set [1] and 28.2 µM in data set [2]. In data set [3], this molecule came in with a dissociation constant (Kd) of 0.34 µM. For the same molecule, in data set [5], the “fold change (FC)” value is listed as 0.17.

In the case of `N=C(N)NC[C@H]1Cc2ccccc2[C@@H]1NC(=O)C(=O)Nc1ccc(Cl)c(F)c1.O=CO`, the IC50 was 1.7 µM in data set [6], over 100 µM in data set [1], 14 µM in data set [7] and 2.3 µM in data set [2]. In data set [3], binding was characterised by a dissociation constant (Kd) of 0.11 µM. Also, the “fold change (FC)” value in data set [5] came out at 0.

As for `N=C(N)NCC1Cc2ccccc2C1NC(=O)C(=O)Nc1ccc(Cl)c(F)c1` (racemic), the IC50 in data set [2] stood at 10.3 µM.
